Reference: ChEMBL document CHEMBL2177094, “Structure dependence of long-chain [18F]fluorothia fatty acids as myocardial fatty acid oxidation probes” (J Med Chem, 2012)

How the values were obtained:
[1] = system: Liver; experiment: Biodistribution in overnight fasted Sprague-Dawley rat liver organic fraction at 0.7 to 1.4 MBq, iv at 120 mins by Folch-type extraction method; type: ADME, organism-based; settings: in vivo, 2 h
How it was run: (§1)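 Female Sprague-Dawley rats, fasted overnight, under isoflurane (3.5% induction, 1.5% maintenance). [18F] tracer in 0.5–1.0% BSA/saline was given by tail vein. POCA group: 30 mg/kg i.p. 120 min before tracer. About 0.5 g tissue was homogenized and sonicated in chloroform/methanol (2:1) at 0 °C, then 40% urea and 5% H2SO4 were added and spun 10 min at 1,800 g. Aqueous, organic and pellet fractions were counted as % of total.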

[2] = system: Kidney; experiment: Drug uptake in overnight fasted Sprague-Dawley rat kidney at 0.7 to 1.4 MBq, iv preincubated with POCA for 2 hrs before compound administration measured at 120 mins post treatment; type: ADME, organism-based; settings: in vivo
How it was run: (§2)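 Female rats fasted overnight, under isoflurane (3.5% induction, 1.5% maintenance). 18F-labelled tracer formulated in 0.5–1.0% BSA/saline, injected via tail vein. Tissues harvested at 30 or 120 min, weighed, gamma-counted, decay-corrected. Uptake expressed as % dose kg/g, i.e. tissue CPM × body wt (kg) × 100 / (tissue wt (g) × dose CPM). POCA groups received 30 mg/kg i.p. 2 h before tracer. n = 5–6.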

[3] = system: Brain; experiment: Drug uptake in overnight fasted Sprague-Dawley rat brain at 0.7 to 1.4 MBq, iv at 120 mins; type: ADME, organism-based; settings: in vivo, 2 h
How it was run: (§3)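 Overnight-fasted female Sprague-Dawley rats under isoflurane received the [18F] tracer in 0.5–1.0% BSA/saline by tail vein. POCA group: 30 mg/kg i.p. 2 h before tracer. Tissues were excised at 30 or 120 min, weighed and gamma-counted with decay correction. Uptake = % dose kg/g, i.e. CPM tissue × body wt (kg) × 100 / (tissue wt (g) × CPM dose). n = 5–6.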

[4] = system: Kidney; experiment: Drug uptake in overnight fasted Sprague-Dawley rat kidney at 0.7 to 1.4 MBq, iv at 120 mins; type: ADME, organism-based; settings: in vivo, 2 h; how it was run: as §2
[5] = system: Liver; experiment: Biodistribution in overnight fasted Sprague-Dawley rat liver pellet fraction at 0.7 to 1.4 MBq, iv preincubated with POCA for 2 hrs before compound administration measured at 120 mins post treatment by Folch-type extraction method; type: ADME, organism-based; settings: in vivo; how it was run: as §1
[6] = system: Muscle tissue; experiment: Drug uptake in overnight fasted Sprague-Dawley rat muscle at 0.7 to 1.4 MBq, iv preincubated with POCA for 2 hrs before compound administration measured at 30 mins post treatment; type: ADME, organism-based; settings: in vivo, 0.5 h; how it was run: as §2
[7] = system: Muscle tissue; experiment: Biodistribution in overnight fasted Sprague-Dawley rat muscle aqueous fraction at 0.7 to 1.4 MBq, iv at 120 mins by Folch-type extraction method; type: ADME, organism-based; settings: in vivo, 2 h; how it was run: as §1
[8] = system: Bone; experiment: Drug uptake in overnight fasted Sprague-Dawley rat bone at 0.7 to 1.4 MBq, iv at 30 mins; type: ADME, organism-based, Bone element; settings: in vivo, 0.5 h; how it was run: as §3
[9] = system: Liver; experiment: Drug uptake in overnight fasted Sprague-Dawley rat liver at 0.7 to 1.4 MBq, iv preincubated with POCA for 2 hrs before compound administration measured at 30 mins post treatment; type: ADME, organism-based; settings: in vivo, 0.5 h; how it was run: as §2
[10] = system: Liver; experiment: Biodistribution in overnight fasted Sprague-Dawley rat liver pellet fraction at 0.7 to 1.4 MBq, iv at 120 mins by Folch-type extraction method; type: ADME, organism-based; settings: in vivo, 2 h; how it was run: as §1
[11] = system: Heart; experiment: Biodistribution in overnight fasted Sprague-Dawley rat heart organic fraction at 0.7 to 1.4 MBq, iv at 30 mins by Folch-type extraction method; type: ADME, organism-based; settings: in vivo, 0.5 h; how it was run: as §1
[12] = system: Muscle tissue; experiment: Biodistribution in overnight fasted Sprague-Dawley rat muscle aqueous fraction at 0.7 to 1.4 MBq, iv preincubated with POCA for 2 hrs before compound administration measured at 120 mins post treatment by Folch-type extraction method; type: ADME, organism-based; settings: in vivo; how it was run: as §1
[13] = system: Liver; experiment: Biodistribution in overnight fasted Sprague-Dawley rat liver organic fraction at 0.7 to 1.4 MBq, iv preincubated with POCA for 2 hrs before compound administration measured at 120 mins post treatment by Folch-type extraction method; type: ADME, organism-based; settings: in vivo; how it was run: as §1
[14] = system: Muscle tissue; experiment: Biodistribution in overnight fasted Sprague-Dawley rat muscle pellet fraction at 0.7 to 1.4 MBq, iv at 30 mins by Folch-type extraction method; type: ADME, organism-based; settings: in vivo, 0.5 h; how it was run: as §1
[15] = system: Blood; experiment: Drug uptake in overnight fasted Sprague-Dawley rat blood at 0.7 to 1.4 MBq, iv preincubated with POCA for 2 hrs before compound administration measured at 120 mins post treatment; type: ADME, organism-based; settings: in vivo; how it was run: as §3
[16] = system: Blood; experiment: Drug uptake in overnight fasted Sprague-Dawley rat blood at 0.7 to 1.4 MBq, iv preincubated with POCA for 2 hrs before compound administration measured at 30 mins post treatment; type: ADME, organism-based; settings: in vivo, 0.5 h; how it was run: as §3
[17] = system: Liver; experiment: Drug uptake in overnight fasted Sprague-Dawley rat liver at 9 to 11 MBq, iv at 5 mins by microPET analysis; type: ADME, organism-based; settings: in vivo
How it was run: (§4)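 Female rats fasted overnight, under isoflurane. 18F-labelled tracer (9–11 MBq) given into a tail vein. Dynamic PET acquisition over the upper thorax for 50 min, then a static whole-body scan 55–115 min post-injection. 2–5 rats per tracer.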

[18] = system: Muscle tissue; experiment: Biodistribution in overnight fasted Sprague-Dawley rat muscle organic fraction at 0.7 to 1.4 MBq, iv preincubated with POCA for 2 hrs before compound administration measured at 30 mins post treatment by Folch-type extraction method; type: ADME, organism-based; settings: in vivo, 0.5 h; how it was run: as §1
[19] = system: Heart; experiment: Biodistribution in overnight fasted Sprague-Dawley rat heart pellet fraction at 0.7 to 1.4 MBq, iv preincubated with POCA for 2 hrs before compound administration measured at 120 mins post treatment by Folch-type extraction method; type: ADME, organism-based; settings: in vivo; how it was run: as §1
[20] = system: Bone; experiment: Drug uptake in overnight fasted Sprague-Dawley rat bone at 0.7 to 1.4 MBq, iv preincubated with POCA for 2 hrs before compound administration measured at 120 mins post treatment; type: ADME, organism-based, Bone element; settings: in vivo; how it was run: as §3
[21] = system: Muscle tissue; experiment: Biodistribution in overnight fasted Sprague-Dawley rat muscle pellet fraction at 0.7 to 1.4 MBq, iv at 120 mins by Folch-type extraction method; type: ADME, organism-based; settings: in vivo, 2 h; how it was run: as §1
[22] = system: Kidney; experiment: Drug uptake in overnight fasted Sprague-Dawley rat kidney at 0.7 to 1.4 MBq, iv at 30 mins; type: ADME, organism-based; settings: in vivo, 0.5 h; how it was run: as §2
[23] = system: Heart; experiment: Drug uptake in overnight fasted Sprague-Dawley rat heart at 0.7 to 1.4 MBq, iv preincubated with POCA for 2 hrs before compound administration measured at 30 mins post treatment; type: ADME, organism-based; settings: in vivo, 0.5 h; how it was run: as §2
[24] = system: Liver; experiment: Biodistribution in overnight fasted Sprague-Dawley rat liver aqueous fraction at 0.7 to 1.4 MBq, iv preincubated with POCA for 2 hrs before compound administration measured at 120 mins post treatment by Folch-type extraction method; type: ADME, organism-based; settings: in vivo; how it was run: as §1
[25] = system: Heart; experiment: Biodistribution in overnight fasted Sprague-Dawley rat heart pellet fraction at 0.7 to 1.4 MBq, iv preincubated with POCA for 2 hrs before compound administration measured at 30 mins post treatment by Folch-type extraction method; type: ADME, organism-based; settings: in vivo, 0.5 h; how it was run: as §1
[26] = system: Heart; experiment: Drug uptake in overnight fasted Sprague-Dawley rat heart at 9 to 11 MBq, iv at 5 mins by microPET analysis; type: ADME, organism-based; settings: in vivo; how it was run: as §4
[27] = system: Heart; experiment: Biodistribution in overnight fasted Sprague-Dawley rat heart aqueous fraction at 0.7 to 1.4 MBq, iv at 30 mins by Folch-type extraction method; type: ADME, organism-based; settings: in vivo, 0.5 h; how it was run: as §1
[28] = system: Liver; experiment: Biodistribution in overnight fasted Sprague-Dawley rat liver aqueous fraction at 0.7 to 1.4 MBq, iv at 30 mins by Folch-type extraction method; type: ADME, organism-based; settings: in vivo, 0.5 h; how it was run: as §1
[29] = system: Liver; experiment: Drug uptake in overnight fasted Sprague-Dawley rat liver at 0.7 to 1.4 MBq, iv preincubated with POCA for 2 hrs before compound administration measured at 120 mins post treatment; type: ADME, organism-based; settings: in vivo; how it was run: as §2

Drug uptake [1] [%]	Drug uptake [2] [%IDKg/g]	Drug uptake [3] [%IDKg/g]	Drug uptake [4] [%IDKg/g]	Drug uptake [5] [%]	Drug uptake [6] [%IDKg/g]	Drug uptake [7] [%]	Drug uptake [8] [%IDKg/g]	Drug uptake [9] [%IDKg/g]	Drug uptake [10] [%]	Drug uptake [11] [%]	Drug uptake [12] [%]	Drug uptake [13] [%]	Drug uptake [14] [%]	Drug uptake [15] [%IDKg/g]	Drug uptake [16] [%IDKg/g]	Drug uptake [17]	Drug uptake [18] [%]	Drug uptake [19] [%]	Drug uptake [20] [%IDKg/g]	further results	SMILES
35.26	0.1554	0.022	0.1629	27.76	0.0639	18.18	0.1171	0.8492	54.58	25.81	9.3	64.78	38.95	0.0271	0.051	Active	43.43	22.48	0.2104	Drug uptake [21]: 42.06%; Drug uptake [22]: 0.2095 %IDKg/g; Drug uptake [23]: 0.3331 %IDKg/g; Drug uptake [24]: 7.45%; Drug uptake [25]: 32.16%; Drug uptake [26]: Active; Drug uptake [27]: 4.02%; Drug uptake [28]: 9.65%; Drug uptake [29]: 0.419 %IDKg/g	O=C(O)CCCCSCCCCCCCCCCCC[18F]
55.69	0.0947	0.0143	0.0726	22.07	0.0443	11.58	0.2309	0.4064	36.13	17.29	9.12	67.69	32.22	0.0125	0.051	Active	47.15	21.68	0.4042	Drug uptake [21]: 39.51%; Drug uptake [22]: 0.1872 %IDKg/g; Drug uptake [23]: 0.1814 %IDKg/g; Drug uptake [24]: 10.23%; Drug uptake [25]: 24.67%; Drug uptake [26]: Active; Drug uptake [27]: 3.97%; Drug uptake [28]: 15.36%; Drug uptake [29]: 0.1341 %IDKg/g	O=C(O)CCSCCCCCCCCCCCCCC[18F]
31.39	0.1637	0.0154	0.1014	38.47	0.0333	16.17	0.235	0.6197	63.27	38.56	19.16	50	43.18	0.0392	0.0633	Active	42.23	24.47	0.6549	Drug uptake [21]: 49.81%; Drug uptake [22]: 0.209 %IDKg/g; Drug uptake [23]: 0.0792 %IDKg/g; Drug uptake [24]: 11.52%; Drug uptake [25]: 32.81%; Drug uptake [26]: Active; Drug uptake [27]: 2.63%; Drug uptake [28]: 13.52%; Drug uptake [29]: 0.4433 %IDKg/g	O=C(O)CCSCCCCCCCCCCCC[18F]
34.75	0.0611	0.0215	0.1244	23.82	0.0297	9.91	0.1531	0.8162	59.56	8.46	11.37	68.06	59.12	0.0141	0.0606	Active	43.19	29.14	0.299	Drug uptake [21]: 67.95%; Drug uptake [22]: 0.2035 %IDKg/g; Drug uptake [23]: 0.1155 %IDKg/g; Drug uptake [24]: 8.1%; Drug uptake [25]: 23.8%; Drug uptake [26]: Active; Drug uptake [27]: 2.86%; Drug uptake [28]: 8.43%; Drug uptake [29]: 0.1666 %IDKg/g	O=C(O)CCSCCCC/C=C\CCCCCCCC[18F]
